The source made the active and inactive calls. The rule behind the calls is not given here.

As a reminder, the IC50 is the concentration needed to halve the response being measured.

Experiment [1] concerns PC-3. Nature of the experiment: Cytotoxicity against human PC3 cells assessed as growth inhibition after 96 hrs by SRB assay. In kind it is functional, cell-based. The settings on record: PC-3, 96 h. The method, boiled down:
(§1)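 Plated at 1000–5000 cells/well depending on growth rate and treated with graded compound concentrations for 96 h, three to five replicates. Cell number was measured by SRB: 10% TCA fixation, 0.4% SRB staining, absorbance at 540 nm. IC50 relative to untreated control came from a nonlinear regression fit.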
On the technique in general: In SRB staining, fixed cells bind dye roughly in proportion to their protein.

The nature of experiment [2]: Cytotoxicity against human MDA-MB-435/LCC6MDR1 cells assessed as growth inhibition after 48 hrs by SRB assay. In kind it is functional, cell-based, MDA-MB-435/LCC6 MDR1. The settings on record: Homo sapiens, MDA-MB-435/LCC6 MDR1, 48 h.
Another experiment deals with LNCaP. The experiment is described as follows: Cytotoxicity against human LNCAP cells assessed as growth inhibition after 96 hrs by SRB assay. In kind it is functional, cell-based. In short, it runs like this:
as §1

Experiment [3] in a line: Cytotoxicity against human WM164 cells assessed as growth inhibition after 48 hrs by SRB assay. The format is functional, cell-based. The settings on record: WM164, 48 h. The method, boiled down: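 Melanoma cells from ATCC, grown in DMEM with 10% FBS at 37°C under 5% CO2. Seeded at 1000–5000 cells/well according to growth rate and exposed to a range of compound concentrations for 48 h, in three to five replicates. Cells were fixed with 10% TCA, stained with 0.4% SRB and read at 540 nm. IC50 (50% growth inhibition versus untreated control) was taken from nonlinear regression of % survival against concentration.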

For the next experiment, the system named is DU-145. The experiment is described as follows: Cytotoxicity against human DU145 cells assessed as growth inhibition after 96 hrs by SRB assay. The format is functional, cell-based. The note with it: Homo sapiens, DU-145, 96 h.
The next experiment has as its system A-375. Nature of the experiment: Cytotoxicity against human A375 cells assessed as growth inhibition after 48 hrs by SRB assay. The format is functional, cell-based. The note with it: A-375, 48 h. In short, it runs like this: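 Melanoma cells from ATCC, grown in DMEM with 10% FBS at 37°C under 5% CO2. Seeded at 1000–5000 cells/well according to growth rate and exposed to a range of compound concentrations for 48 h, in three to five replicates. Cells were fixed with 10% TCA, stained with 0.4% SRB and read at 540 nm.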

A further experiment deals with PPC-1. The experiment is described as follows: Cytotoxicity against human PPC1 cells assessed as growth inhibition after 96 hrs by SRB assay. In kind it is functional, cell-based. The settings on record: PPC-1, 96 h. In short, it runs like this: as §1
In the next experiment the test system is MDA-MB-435. Nature of the experiment: Cytotoxicity against human MDA-MB-435 cells assessed as growth inhibition after 48 hrs by SRB assay. The settings on record: MDA-MB-435, 48 h. The format is functional, cell-based.
Experiment [4] can be described thus: Resistance index, ratio of IC50 for human MDA-MB-435/LCC6 MDR1 cells to IC50 for human MDA-MB-435 cells. In kind it is functional.
The species entered for the next experiment is Bos taurus. The experiment is described as follows: Competitive binding affinity to bovine brain tubulin after 1 hr by mass spectrometry binding assay in presence of colchicine. In kind it is tissue-based.
Experiment [5] deals with PC-3. Nature of the experiment: Cell cycle arrest in human PC3 cells assessed as accumulation at G2/M phase after 24 hrs by propidium iodide staining based FACS analysis (reference value: 18%). The format is functional. A general note: A flow cytometer gives signals particle by particle.
In another experiment the target is Tubulin (Sus scrofa) (UniProt P02554+P02550). Nature of the experiment: Inhibition of pig brain tubulin polymerization measured every 1 min for 40 mins by microplate reader analysis. In short, it runs like this:
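Polymerization was followed with a fluorescence-enhanced tubulin polymerization assay kit.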

Tubulin (Sus scrofa), sequence (P02550 whole entry, looked up): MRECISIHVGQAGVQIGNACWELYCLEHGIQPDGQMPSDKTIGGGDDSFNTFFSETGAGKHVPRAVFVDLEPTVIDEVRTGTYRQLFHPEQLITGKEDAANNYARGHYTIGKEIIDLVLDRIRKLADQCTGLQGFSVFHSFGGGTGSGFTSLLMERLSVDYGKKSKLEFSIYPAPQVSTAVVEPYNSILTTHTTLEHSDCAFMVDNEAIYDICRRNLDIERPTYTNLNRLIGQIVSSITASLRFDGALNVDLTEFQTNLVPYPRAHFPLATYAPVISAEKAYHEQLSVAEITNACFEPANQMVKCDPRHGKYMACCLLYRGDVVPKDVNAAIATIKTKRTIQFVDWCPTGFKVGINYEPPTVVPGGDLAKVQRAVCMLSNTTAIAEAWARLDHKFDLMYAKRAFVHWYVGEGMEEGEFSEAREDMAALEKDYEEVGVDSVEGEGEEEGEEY
Tubulin (Sus scrofa), sequence (P02554 whole entry, looked up): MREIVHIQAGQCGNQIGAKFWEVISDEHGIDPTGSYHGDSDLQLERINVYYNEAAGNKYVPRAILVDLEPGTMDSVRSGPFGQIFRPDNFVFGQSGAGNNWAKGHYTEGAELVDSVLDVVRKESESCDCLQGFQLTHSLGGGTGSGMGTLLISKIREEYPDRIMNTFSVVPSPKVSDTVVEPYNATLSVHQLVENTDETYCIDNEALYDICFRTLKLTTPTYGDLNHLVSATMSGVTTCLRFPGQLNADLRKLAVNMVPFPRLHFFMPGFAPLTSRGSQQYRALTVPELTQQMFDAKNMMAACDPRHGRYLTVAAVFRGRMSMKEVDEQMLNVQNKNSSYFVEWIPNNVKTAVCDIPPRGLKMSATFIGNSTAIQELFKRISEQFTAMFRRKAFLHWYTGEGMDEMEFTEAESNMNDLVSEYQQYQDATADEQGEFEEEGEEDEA

`Cc1ccc(C(=O)c2nc(-c3ccc(C)cc3)c[nH]2)cc1`: the IC50 in the experiment on PC-3 [1] amounted to 5160 nM; in [2], 3270 nM; with LNCaP, 3760 nM; in experiment [3], 3690 nM; in the experiment with DU-145 it was 6540 nM; with A-375 it was 2540 nM. Besides, the figures for the IC50 with PPC-1 and in the experiment on MDA-MB-435 were 2400 nM and 3020 nM, respectively.
With `COc1cc(C(=O)c2nc(-c3ccc(C(F)(F)F)cc3)c[nH]2)cc(OC)c1OC`, the IC50 in the experiment with PC-3 [1] came to 93 nM; in experiment [2], 175 nM; in the experiment on LNCaP, 47 nM; in experiment [3] it was 143 nM; in the experiment with DU-145 it was 210 nM; in the experiment with A-375, 123 nM. Moreover, the values for the IC50 in the experiment with PPC-1 and in the experiment with MDA-MB-435 were 74 nM and 120 nM, respectively. Besides, the “Ratio IC50” value in experiment [4] is 0.8.
For `COc1cc(C(=O)c2nc(-c3ccccc3)cn2-c2ccccn2)cc(OC)c1OC`, the IC50 in experiment [2] was determined as 15 nM; in the experiment on LNCaP, 20 nM; in [3], 6 nM; in the experiment on DU-145 it was 37 nM; with A-375, 14 nM; in the experiment on PPC-1, 8 nM. Moreover, the IC50 with MDA-MB-435 came to 11 nM. In addition, the result in the experiment filed under Bos taurus was Active.
As for `O=C(c1ccccc1)c1nc(-c2ccccc2)c[nH]1`, the IC50 (in the experiment with PC-3 [1]; in experiment [2]; in the experiment with LNCaP; in [3]; in the experiment on DU-145; in the experiment on A-375) was greater than 50000 nM in each case. For the same compound, the IC50 with PPC-1 and with MDA-MB-435 was greater than 50000 nM each time.
Turning to `COc1cc(C(=O)c2nc(-c3ccc(Br)cc3)c[nH]2)cc(OC)c1OC`, the half-maximal inhibitory concentration (IC50) with PC-3 [1] turned out to be 33 nM; in [2], 43 nM; with LNCaP, 15 nM; in experiment [3], 31 nM; in the experiment on DU-145 it was 66 nM; in the experiment with A-375, 29 nM. The IC50 with MDA-MB-435 came out at 58 nM. Further, the Activity result in the experiment on PC-3 [5] was “Dose-dependent effect”; in the experiment with PC-3 [5] (record 2) it was “<=70%”.
`O=C(c1ccc(F)cc1)c1nc(-c2ccc(F)cc2)c[nH]1`: the IC50 (in the experiment with PC-3 [1]; in experiment [2]; in the experiment with LNCaP; in experiment [3]; in the experiment on DU-145; with A-375) was greater than 50000 nM in each case. The half-maximal inhibitory concentration (IC50) with PPC-1 and with MDA-MB-435 was greater than 50000 nM throughout.
As to `COc1cc(C(=O)c2nc(-c3ccccc3)cn2C2CCCC2)cc(OC)c1OC`, the IC50 with PC-3 [1] turned out to be 56 nM; in experiment [2] it was 161 nM; in the experiment with LNCaP, 51 nM; in experiment [3], 56 nM; in the experiment with DU-145, 167 nM; in the experiment with A-375, 135 nM. Moreover, the IC50 with PPC-1 is 63 nM; with MDA-MB-435, 134 nM.
On to `COc1cc(C(=O)c2nc(-c3ccccc3)c[nH]2)cc(OC)c1OC`, for which the IC50 in the experiment on PC-3 [1] was 14 nM; in experiment [2] it was 11 nM; with LNCaP, 6 nM; in [3], 14 nM; in the experiment with DU-145, 22 nM; with A-375, 9 nM. Moreover, the IC50 in the experiment on PPC-1 was determined as 13 nM; with MDA-MB-435 it was 24 nM. For the same compound, the “Ratio IC50” value in experiment [4] is reported as 0.5. The inhibition entry at Tubulin (Sus scrofa) was “Active”. Besides, the outcome in the experiment listed under Bos taurus was Active. Also, the Activity entry in the experiment on PC-3 [5] is “Dose-dependent effect”; in the experiment with PC-3 [5] (record 2) it was “<=70%”.
Take `CC[C@]1(O)C[C@@H]2CN(CCc3c([nH]c4ccccc34)[C@@](C(=O)OC)(c3cc4c(cc3OC)N(C)[C@H]3[C@@](O)(C(=O)OC)[C@H](OC(C)=O)[C@]5(CC)C=CCN6CC[C@]43[C@@H]65)C2)C1`: the inhibition result at Tubulin (Sus scrofa) is “Dose-dependent effect”. In the experiment listed under Bos taurus, the result was inactive.
Consider `COc1cc(C(=O)c2nc(-c3ccccc3)cn2C)cc(OC)c1OC`, for which the IC50 in the experiment with PC-3 [1] amounted to 16 nM; in [2] it was 18 nM; in [3] it was 33 nM; in the experiment with DU-145, 26 nM; in the experiment on A-375, 9 nM; in the experiment on PPC-1, 13 nM. In the experiment with MDA-MB-435, the IC50 came to 16 nM. For the same compound, the inhibition entry at Tubulin (Sus scrofa) was “Active”. Also, the Activity entry is “Dose-dependent effect” with PC-3 [5] and “<=70%” in the experiment with PC-3 [5] (record 2).
For `COc1ccc(C(=O)c2nc(-c3cc(OC)c(OC)c(OC)c3)c[nH]2)cc1`, the IC50 in the experiment on PC-3 [1] is 10400 nM; in [2], 11400 nM; with LNCaP, 708 nM; in experiment [3], 36000 nM; with DU-145, greater than 50000 nM; with A-375, 35400 nM. In addition, the IC50 came to 5680 nM in the experiment with PPC-1 and 11000 nM with MDA-MB-435.
In the case of `COc1cc(C(=O)c2nc(-c3ccccc3)cn2C(C)C)cc(OC)c1OC`, the IC50 with PC-3 [1] amounted to 53 nM; in [2] it was 44 nM; in the experiment with LNCaP, 62 nM; in experiment [3], 23 nM; in the experiment with DU-145, 114 nM; in the experiment on A-375, 38 nM. The IC50 in the experiment with PPC-1 amounted to 15 nM; in the experiment on MDA-MB-435, 18 nM.
For the compound `CCCc1[nH]c(C(=O)c2cc(OC)c(OC)c(OC)c2)nc1-c1ccccc1`, the IC50 in the experiment on PC-3 [1] was 12400 nM; in [2], 14300 nM; with LNCaP, 3090 nM; in [3], 19600 nM; with DU-145, 16400 nM; in the experiment on A-375, 37000 nM. Also, the IC50 came to 11400 nM with PPC-1 and 30500 nM with MDA-MB-435.
On to `CCc1ccc(-c2nc(C(=O)c3cc(OC)c(OC)c(OC)c3)c[nH]2)cc1`, for which the IC50 in the experiment on PC-3 [1] was 13 nM; in [2], 27 nM; in the experiment with DU-145 it was 25 nM; in the experiment with A-375, 14 nM; in the experiment with PPC-1, 15 nM; with MDA-MB-435 it was 25 nM. Further, the results for the Activity result with PC-3 [5] and with PC-3 [5] (record 2) were “Dose-dependent effect” and “<=70%”, respectively.
Turning to `CCCn1cc(-c2ccccc2)nc1C(=O)c1cc(OC)c(OC)c(OC)c1`, the IC50 was found to be 26 nM in the experiment with PC-3 [1]; 44 nM in experiment [2]; 49 nM with LNCaP; 14 nM in [3]; 72 nM with DU-145; 42 nM in the experiment with A-375. Also, the results for the IC50 in the experiment on PPC-1 and with MDA-MB-435 were 10 nM and 37 nM, respectively.
With `CCn1cc(-c2ccccc2)nc1C(=O)c1cc(OC)c(OC)c(OC)c1`, the IC50 in the experiment on PC-3 [1] is 25 nM; in experiment [2], 33 nM; in the experiment with LNCaP it was 29 nM; in experiment [3], 16 nM; with DU-145, 66 nM; in the experiment on A-375, 28 nM. Moreover, the IC50 with MDA-MB-435 turned out to be 26 nM. In addition, the Activity entry was “Dose-dependent effect” in the experiment on PC-3 [5] and “<=70%” in the experiment on PC-3 [5] (record 2).
As for `COc1cc(C(=O)c2nc(-c3ccc(N(C)C)cc3)c[nH]2)cc(OC)c1OC`, the IC50 in the experiment with PC-3 [1] worked out at 118 nM; in [2], 162 nM; in the experiment with LNCaP, 96 nM; in [3], 129 nM; with DU-145, 263 nM; in the experiment on A-375 it was 141 nM. Moreover, the results for the IC50 with PPC-1 and with MDA-MB-435 were 120 nM and 200 nM, respectively.
For `O=C(c1ccc(Br)cc1)c1nc(-c2ccc(Br)cc2)c[nH]1`, the half-inhibitory concentration (IC50) with PC-3 [1] came out at 18900 nM; in experiment [2], 17800 nM; in the experiment on LNCaP, 16900 nM; in experiment [3] it was 26300 nM; in the experiment with DU-145, 25500 nM; with A-375, 25000 nM. Moreover, the IC50 with PPC-1 is 13200 nM; with MDA-MB-435 it was 14400 nM.
`COc1cc(C(=O)c2nc(-c3ccccc3)c(C)[nH]2)cc(OC)c1OC`: the IC50 in the experiment on PC-3 [1] is 1620 nM; in [2], 1590 nM; in the experiment with LNCaP, 938 nM; in experiment [3], 1900 nM; in the experiment with DU-145, 2000 nM; in the experiment on A-375, 1300 nM. Moreover, the IC50 in the experiment with PPC-1 came out at 860 nM; in the experiment with MDA-MB-435, 1630 nM.

The record behind these values is ChEMBL document CHEMBL2321845, “Discovery of 4-Aryl-2-benzoyl-imidazoles as tubulin polymerization inhibitor with potent antiproliferative properties” (J Med Chem, 2013).
